Laboratory results from ChEMBL document CHEMBL1955783, “Identification and optimization of small molecule antagonists of vasoactive intestinal peptide receptor-1 (VIPR1)” (Bioorg Med Chem Lett, 2012).
The source made the active and inactive calls. The rule behind the calls is not given here.

tested on: Calu-6; assay: Cytotoxicity against human Calu6 cells expressing VIPR1 up to 10 uM in presence of 2% serum; assay type: functional, cell-based; conditions: not given
Outline: (§1)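 Cell proliferation in H727, H1299 and Calu6 lines, chosen for high VIPR1 expression. Medium held 2% serum to limit albumin sequestration. Compounds were tested at concentrations up to 10 µM.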

Q: Which Activity does the source give for CC(C)c1cc(C(C)(C)C)cc(-c2ccc(F)cc2)c1CO here?
A: Its Activity is “inactive”.

Q: With CC(C)c1cc(C(C)(C)C)cc(-c2ccccc2)c1CO as the molecule, how does the Activity read?
A: The Activity was “inactive”.

Q: Which Activity does the source give for CC(C)c1cc(C(C)(C)C)cc(-c2ccc3ccccc3c2)c1CO here?
A: Its Activity is “inactive”.

Q: Which Activity does the source give for COc1cccc(-c2cc(C(C)(C)C)cc(C(C)C)c2CO)c1 here?
A: Its Activity is “inactive”.

Q: Which Activity does the source give for CC(C)c1cc(C(C)(C)C)cc(-c2ccc(Cl)cc2)c1CO here?
A: Its Activity is “inactive”.

Q: For Cc1ccc(-c2cc(C(C)(C)C)cc(C(C)C)c2CO)cc1C, which Activity is on record?
A: Its Activity is “inactive”.

Q: With Cc1cccc(-c2cc(C(C)(C)C)cc(C(C)C)c2CO)c1 as the molecule, how does the Activity read?
A: The Activity was “inactive”.

tested on: NCI-H1299; assay: Cytotoxicity against human NCI-H1299 cells expressing VIPR1 up to 10 uM in presence of 2% serum; assay type: functional, cell-based; conditions: not given; outline: as §1

Q: For CC(C)c1cc(C(C)(C)C)cc(-c2ccc(F)cc2)c1CO, which Activity is on record?
A: The Activity was “inactive”.

Q: For CC(C)c1cc(C(C)(C)C)cc(-c2ccccc2)c1CO, which Activity is on record?
A: The Activity was “inactive”.

Q: Which Activity does the source give for CC(C)c1cc(C(C)(C)C)cc(-c2ccc3ccccc3c2)c1CO here?
A: The Activity was “inactive”.

Q: For COc1cccc(-c2cc(C(C)(C)C)cc(C(C)C)c2CO)c1, which Activity is on record?
A: Its Activity is “inactive”.

Q: Which Activity does the source give for CC(C)c1cc(C(C)(C)C)cc(-c2ccc(Cl)cc2)c1CO here?
A: Its Activity is “inactive”.

Q: For Cc1ccc(-c2cc(C(C)(C)C)cc(C(C)C)c2CO)cc1C, which Activity is on record?
A: Its Activity is “inactive”.

Q: With Cc1cccc(-c2cc(C(C)(C)C)cc(C(C)C)c2CO)c1 as the molecule, how does the Activity read?
A: Its Activity is “inactive”.

tested on: NCI-H727; assay: Cytotoxicity against human NCI-H727 cells expressing VIPR1 up to 10 uM in presence of 2% serum; assay type: functional, cell-based; conditions: not given; outline: as §1

Q: For CC(C)c1cc(C(C)(C)C)cc(-c2ccc(F)cc2)c1CO, which Activity is on record?
A: Its Activity is “inactive”.

Q: For CC(C)c1cc(C(C)(C)C)cc(-c2ccccc2)c1CO, which Activity is on record?
A: Its Activity is “inactive”.

Q: For CC(C)c1cc(C(C)(C)C)cc(-c2ccc3ccccc3c2)c1CO, which Activity is on record?
A: The Activity was “inactive”.

Q: For COc1cccc(-c2cc(C(C)(C)C)cc(C(C)C)c2CO)c1, which Activity is on record?
A: Its Activity is “inactive”.

Q: For CC(C)c1cc(C(C)(C)C)cc(-c2ccc(Cl)cc2)c1CO, which Activity is on record?
A: The Activity was “inactive”.

Q: For Cc1ccc(-c2cc(C(C)(C)C)cc(C(C)C)c2CO)cc1C, which Activity is on record?
A: Its Activity is “inactive”.

Q: Which Activity does the source give for Cc1cccc(-c2cc(C(C)(C)C)cc(C(C)C)c2CO)c1 here?
A: Its Activity is “inactive”.

tested on: not listed separately; assay: Plasma protein binding in human; assay type: ADME, cell-free; conditions: read-out: PPB (converted)

Q: With CC(C)c1cc(C(C)(C)C)cc(-c2ccc(F)cc2)c1CO as the molecule, how does the fraction unbound read?
A: Its fraction unbound is 0.1.

tested on: not listed separately; assay: Plasma protein binding in mouse; assay type: ADME, cell-free; conditions: read-out: PPB (converted)

Q: Which fraction unbound does the source give for CC(C)c1cc(C(C)(C)C)cc(-c2ccc(F)cc2)c1CO here?
A: The fraction unbound was 0.1.

target: T1, Vasoactive intestinal polypeptide receptor 1 (Rattus norvegicus) (UniProt P30083); assay: Displacement of [125I]VIP from vasoactive intestinal peptide receptor 1 in rat RKE cell membrane after 3 hrs by TopCount assay; assay type: cell membranes; conditions: not given
T1 sequence (whole entry): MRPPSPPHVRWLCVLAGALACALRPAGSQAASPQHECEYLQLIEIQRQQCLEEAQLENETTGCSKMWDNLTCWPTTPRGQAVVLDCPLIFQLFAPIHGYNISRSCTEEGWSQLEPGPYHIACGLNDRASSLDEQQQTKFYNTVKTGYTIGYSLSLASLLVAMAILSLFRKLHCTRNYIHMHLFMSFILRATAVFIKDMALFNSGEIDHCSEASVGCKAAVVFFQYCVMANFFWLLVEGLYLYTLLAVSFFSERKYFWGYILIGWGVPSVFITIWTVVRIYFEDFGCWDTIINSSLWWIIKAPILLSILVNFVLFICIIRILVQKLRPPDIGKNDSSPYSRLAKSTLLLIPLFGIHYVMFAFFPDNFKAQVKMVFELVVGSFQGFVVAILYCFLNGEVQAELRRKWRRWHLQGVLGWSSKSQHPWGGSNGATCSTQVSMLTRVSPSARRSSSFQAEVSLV
Outline: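 Membranes from RKE-VIPR cells, 5 µg/well final, preincubated 10 min at room temperature with wheat germ agglutinin-coated PVT beads in 50 mM HEPES, 5 mM MgCl2, 1 mM CaCl2, 0.1% BSA. IC50 taken from a four-parameter logistic fit after subtracting nonspecific binding, defined with excess VIP.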

Q: With CC(C)c1cc(C(C)(C)C)cc(-c2ccc(F)cc2)c1CO as the molecule, how does the Activity read?
A: The Activity was “Active”.

Q: Which Activity does the source give for CC(C)c1cc(C(C)(C)C)cc(-c2ccccc2)c1CO here?
A: The Activity was “Active”.

Q: For CC(C)c1cc(C(C)(C)C)cc(-c2ccc3ccccc3c2)c1CO, which Activity is on record?
A: The Activity was “Active”.

Q: With COc1cccc(-c2cc(C(C)(C)C)cc(C(C)C)c2CO)c1 as the molecule, how does the Activity read?
A: Its Activity is “Active”.

Q: Which Activity does the source give for CC(C)c1cc(C(C)(C)C)cc(-c2ccc(Cl)cc2)c1CO here?
A: The Activity was “Active”.

Q: Which Activity does the source give for Cc1ccc(-c2cc(C(C)(C)C)cc(C(C)C)c2CO)cc1C here?
A: Its Activity is “Active”.

Q: With Cc1cccc(-c2cc(C(C)(C)C)cc(C(C)C)c2CO)c1 as the molecule, how does the Activity read?
A: Its Activity is “Active”.

target: T2, Vasoactive intestinal polypeptide receptor 1 (Rattus norvegicus, UniProt P30083); assay: Antagonist activity at vasoactive intestinal peptide receptor 1 in rat RKE cells assessed as inhibition of VIP-induced intracellular cAMP accumulation incubated for 15 mins prior to VIP-stimulation measured after 30 mins by HTRF assay; conditions: not given
T2 sequence (P30083 whole entry): T1 sequence (whole entry)

Q: Which IC50 does the source give for CC(C)c1cc(C(C)(C)C)cc(-c2ccc(F)cc2)c1CO here?
A: Its IC50 is 740 nM.

Q: Which IC50 does the source give for CC(C)c1cc(C(C)(C)C)cc(-c2ccccc2)c1CO here?
A: Its IC50 is 390 nM.

Q: With CC(C)c1cc(C(C)(C)C)cc(-c2ccc3ccccc3c2)c1CO as the molecule, how does the IC50 read?
A: The IC50 was 120 nM.

Q: For COc1cccc(-c2cc(C(C)(C)C)cc(C(C)C)c2CO)c1, which IC50 is on record?
A: Its IC50 is 200 nM.

Q: Which IC50 does the source give for CC(C)c1cc(C(C)(C)C)cc(-c2ccc(Cl)cc2)c1CO here?
A: The IC50 was 290 nM.

Q: Which IC50 does the source give for Cc1ccc(-c2cc(C(C)(C)C)cc(C(C)C)c2CO)cc1C here?
A: Its IC50 is 81 nM.

Q: With Cc1cccc(-c2cc(C(C)(C)C)cc(C(C)C)c2CO)c1 as the molecule, how does the IC50 read?
A: Its IC50 is 240 nM.
